Measurements from ChEMBL document CHEMBL2311380, “The first total synthesis and biological evaluation of marine natural products ma'edamines A and B” (Bioorg Med Chem Lett, 2013).
Activity calls are given as the source filed them. The rule behind the calls is not given here.

Assays:
[1] = system: THP-1; assay: Cytotoxicity against human acute monocytic leukemia cell line THP1 assessed as inhibition of cell viability measured after 24 hrs by MTT assay; format: functional, cell-based; settings: THP-1, 24 h
In short: (§1)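 Exponentially growing cells exposed to compound, then allowed to proliferate for two to three population doubling times; surviving cells quantified by MTT reduction by mitochondrial dehydrogenase to formazan, dissolved in DMSO and read at 570 nm.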

[2] = system: A549; assay: Cytotoxicity against human lung adenocarcinoma cell line A549 assessed as inhibition of cell viability measured after 24 hrs by MTT assay; format: functional, cell-based; settings: A549, 24 h; in short: as §1
[3] = system: MCF7; assay: Cytotoxicity against human colon cancer line MCF7 assessed as cell death measured at 7 ug/mL after 24 hrs by MTT assay; format: functional
In short: (§2)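 Cells in exponential growth exposed to compound, then left to proliferate for two to three population doubling times so viable, proliferating cells are told apart from non-proliferating ones. Surviving cells estimated by MTT reduction to formazan by mitochondrial dehydrogenase; formazan dissolved in DMSO and read at 570 nm.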

[4] = system: MCF7; assay: Cytotoxicity against human colon cancer line MCF7 assessed as cell death measured at 5 ug/mL after 24 hrs by MTT assay; format: functional; in short: as §2
[5] = system: A549; assay: Cytotoxicity against human […] assessed as cell death measured at 1 ug/mL after 24 hrs by MTT assay; format: functional; in short: as §2
[6] = system: MCF7; assay: Cytotoxicity against human colon cancer line MCF7 assessed as cell death measured at 1 ug/mL after 24 hrs by MTT assay; format: functional; in short: as §2
[7] = system: A549; assay: Cytotoxicity against human […] assessed as cell death measured at 7 ug/mL after 24 hrs by MTT assay; format: functional; in short: as §2
[8] = system: A549; assay: Cytotoxicity against human […] assessed as cell death measured at 10 ug/mL after 24 hrs by MTT assay; format: functional; in short: as §2
[9] = system: COLO 205; assay: Cytotoxicity against human colon cancer line COLO205 assessed as cell death measured at 2 ug/mL after 24 hrs by MTT assay; format: functional; in short: as §2
[10] = system: A549; assay: Cytotoxicity against human […] assessed as cell death measured at 2 ug/mL after 24 hrs by MTT assay; format: functional; in short: as §2
[11] = system: A549; assay: Cytotoxicity against human […] assessed as cell death measured at 5 ug/mL after 24 hrs by MTT assay; format: functional; in short: as §2
[12] = system: MCF7; assay: Cytotoxicity against human breast cancer cell line MCF7 assessed as inhibition of cell viability […] by MTT assay; format: functional, cell-based
[13] = system: COLO 205; assay: Cytotoxicity against human colon cancer line COLO205 assessed as cell death measured at 1 ug/mL after 24 hrs by MTT assay; format: functional; in short: as §2
[14] = system: COLO 205; assay: Cytotoxicity against human colon cancer line COLO205 assessed as inhibition of cell viability measured after 24 hrs by MTT assay; format: functional, cell-based; settings: COLO 205, 24 h; in short: as §1
[15] = system: MCF7; assay: Cytotoxicity against human colon cancer line MCF7 assessed as cell death measured at 2 ug/mL after 24 hrs by MTT assay; format: functional; in short: as §2
[16] = system: MCF7; assay: Cytotoxicity against human colon cancer line MCF7 assessed as cell death measured at 10 ug/mL after 24 hrs by MTT assay; format: functional; in short: as §2
[17] = system: COLO 205; assay: Cytotoxicity against human colon cancer line COLO205 assessed as cell death measured at 5 ug/mL after 24 hrs by MTT assay; format: functional; in short: as §2
[18] = system: COLO 205; assay: Cytotoxicity against human colon cancer line COLO205 assessed as cell death measured at 7 ug/mL after 24 hrs by MTT assay; format: functional; in short: as §2
[19] = system: COLO 205; assay: Cytotoxicity against human colon cancer line COLO205 assessed as cell death measured at 10 ug/mL after 24 hrs by MTT assay; format: functional; in short: as §2
[20] = system: MCF7; assay: Induction of apoptosis in human MCF7 cells assessed as double-strand DNA break at IC50 concentration measured after 24 hrs by comet assay relative to control; format: functional, cell-based
In short: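 Treated cells embedded in low melting agarose on a microscope slide, lysed at alkaline pH, electrophoresed at high pH, then examined for comet tails as a sign of double-strand DNA breaks, with untreated cells as control.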

[21] = system: MCF7; assay: Cytotoxicity against human breast cancer cell line MCF7 assessed as cell survival measured after 24 hrs by MTT assay relative to control; format: functional; in short: as §2
[22] = system: MCF7; assay: Induction of apoptosis in human MCF7 cells assessed as DNA laddering at IC50 concentration measured after 24 hrs by DNA laddering assay relative to control; format: functional, cell-based
In short: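 DNA from treated and untreated cells run on a gel and examined for fragmentation (laddering).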

[23] = system: B16-F10; assay: Cytotoxicity against mouse melanoma cell line B16F10 assessed as inhibition of cell viability measured after 24 hrs by MTT assay; format: functional, cell-based; settings: B16-F10, 24 h; in short: as §1
[24] = system: HepG2; assay: Cytotoxicity against human liver hepatocellular carcinoma cell line HepG2 assessed as inhibition of cell viability measured after 24 hrs by MTT assay; format: functional, cell-based; settings: HepG2, 24 h; in short: as §1

SMILES: COc1ccc(Cc2nc(-c3cc(Br)c(O)c(Br)c3)cnc2Cl)cc1Br
- IC50 [1]: 108 µM
- IC50 [2]: 41.2 µM

SMILES: COc1ccc(Cc2nc(-c3cc(Br)c(OCCCN(C)C)c(Br)c3)cnc2Cl)cc1Br
- IC50 [1]: 87.3 µM
- IC50 [2]: 14.4 µM

SMILES: COc1ccc(Cc2nc(-c3cc(Br)c(O)c(Br)c3)c[nH]c2=O)cc1Br
- IC50 [1]: 125 µM
- IC50 [2]: 52 µM

SMILES: CNCCCOc1c(Br)cc(-c2cnc(Cl)c(Cc3ccc(OC)c(Br)c3)n2)cc1Br
- IC50 [1]: 133 µM
- IC50 [2]: 25.3 µM

SMILES: COc1cc([C@@H]2c3cc4c(cc3[C@@H](O[C@@H]3O[C@@H]5CO[C@@H](C)O[C@H]5[C@H](O)[C@H]3O)[C@H]3COC(=O)[C@H]23)OCO4)cc(OC)c1O [ETOPOSIDE]
- Activity [3]: 33.7%
- Activity [4]: 23.9%
- Activity [5]: 47.9%
- Activity [6]: 4.3%
- Activity [7]: 100%
- Activity [8]: 100%
- Activity [9]: 39.2%
- Activity [10]: 93.4%
- Activity [11]: 100%
- IC50 [12]: 16.3 µM
- Activity [13]: 17.8%
- IC50 [14]: 5.3 µM
- Activity [15]: 8.9%
- Activity [16]: 51%
- Activity [17]: 78.7%
- Activity [18]: 100%
- Activity [19]: 100%

SMILES: COc1ccc(Cc2nc(-c3cc(Br)c(OCCCN(C)C)c(Br)c3)c[nH]c2=O)cc1Br [Ma'edamine A]
- IC50 [1]: 46.2 µM
- IC50 [12]: 6.9 µM
- Activity [20]: Active
- IC50 [14]: 7.9 µM
- Survival [21]: 47.7%
- Activity [22]: Active
- IC50 [2]: 12.2 µM
- IC50 [23]: 16.7 µM
- IC50 [24]: 29.6 µM

SMILES: CNCCCOc1c(Br)cc(-c2c[nH]c(=O)c(Cc3ccc(OC)c(Br)c3)n2)cc1Br [Ma'edamine B]
- IC50 [1]: 90.7 µM
- IC50 [12]: 10.9 µM
- Activity [20]: Active
- IC50 [14]: 10.3 µM
- Survival [21]: 49.256%
- Activity [22]: Active
- IC50 [2]: 15.4 µM
- IC50 [23]: 53.3 µM
- IC50 [24]: 42.8 µM
